{"data": "Measurements of several laboratories", "target": "Ephrin type-A receptor 2 (EPHA2, Homo sapiens, UniProt P29317)", "Sequence (P29317 613-875, limits assumed, as in one of the studies)": "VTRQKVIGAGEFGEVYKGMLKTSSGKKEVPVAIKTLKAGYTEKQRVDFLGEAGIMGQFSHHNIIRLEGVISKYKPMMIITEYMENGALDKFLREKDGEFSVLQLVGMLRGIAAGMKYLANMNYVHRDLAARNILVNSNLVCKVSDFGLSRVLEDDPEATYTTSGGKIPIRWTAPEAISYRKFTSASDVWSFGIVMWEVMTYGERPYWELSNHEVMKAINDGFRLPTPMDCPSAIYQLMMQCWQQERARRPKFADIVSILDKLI"}
{"SMILES": "CS(=O)(=O)N1CCCC(NC(=O)[C@H](CCC2CCCCC2)NC(=O)c2ccc(CNc3ncnc4c3nnn4-c3ccccc3)cc2)C1 (stereo partly drawn)", "read-out": "cell-free assay", "method": "competition with immobilised ligand", "concentration": "0.1 µM", "endpoint": "remaining binding", "result": "100%"}
{"SMILES": "CCCS(=O)(=O)Nc1ccc(F)c(C(=O)c2c[nH]c3ncc(-c4ccc(Cl)cc4)cc23)c1F", "read-out": "enzyme activity", "action": "inhibitor", "concentration": "1 µM", "endpoint": "inhibition", "result": "< 10%"}
{"SMILES": "N#CC1(c2ccccn2)CCN(Cc2cc(C(=O)N3CCCC3)c(=O)n3ccccc23)CC1", "read-out": "cell-free assay", "method": "competition with immobilised ligand", "concentration": "1 µM", "endpoint": "remaining binding", "result": "86%"}
{"SMILES": "Cc1sc(C(=O)NC2COC2)cc1-n1cc(NC(=O)Nc2c(F)cccc2Cl)cn1", "read-out": "enzyme activity", "action": "inhibitor", "concentration": "10 µM", "endpoint": "remaining activity", "result": "102%"}
{"SMILES": "CNCc1ccccc1-c1csc([C@H](C)Nc2nc(C)nc3cc(OC)c(OC)cc23)c1", "read-out": "cell-free assay", "method": "competition with immobilised ligand", "concentration": "1 µM", "endpoint": "remaining binding", "result": "80%"}
{"SMILES": "CC/C(=N\\NC(=O)NCc1cccc(O)c1)c1ccc(O)c(C)c1O", "read-out": "enzyme activity", "action": "inhibitor", "concentration": "0.1 µM", "endpoint": "inhibition", "result": "3.9%"}
{"SMILES": "Cc1ccc(NC(=O)c2ccc(C)c(C(F)(F)F)c2)cc1C#Cc1nn(C2CCC(O)CC2)c2ncnc(N)c12 (stereo not drawn)", "read-out": "cell-free assay", "concentration": "10 µM", "endpoint": "remaining signal", "result": "-3%"}
{"SMILES": "O=C(Nc1cnc(Oc2ccc(F)cc2)nc1)N1CCc2ncccc2[C@@H]1c1ccc(F)cc1", "read-out": "cell-free assay", "method": "competition with immobilised ligand", "concentration": "1 µM", "endpoint": "remaining binding", "result": "99%"}
{"SMILES": "Cn1c(=O)n(-c2ccc(C(C)(C)C#N)cc2)c2c3cc(-c4cnc5ccccc5c4)ccc3ncc21", "read-out": "enzyme activity", "action": "inhibitor", "concentration": "10 µM", "endpoint": "remaining activity", "result": "110%"}
{"SMILES": "COc1cc2nccc(Oc3ccc(NC(=O)Nc4ccc(F)cc4F)c(F)c3)c2cc1OC", "read-out": "thermal stability", "method": "DSF", "concentration": "10 µM", "endpoint": "ΔTm", "result": "5 to 10 °C"}
{"SMILES": "C#Cc1cccc(Nc2ncnc3cc(OCCOC)c(OCCOC)cc23)c1", "read-out": "cell-free assay", "concentration": "0.5 µM", "endpoint": "remaining signal", "result": "91.3%"}
{"SMILES": "O=C(Nc1cnn(-c2csc(C(=O)NC3COC3)c2)c1)Nc1c(F)cccc1Cl", "read-out": "enzyme activity", "action": "inhibitor", "concentration": "5 µM", "endpoint": "remaining activity", "result": "97.9%"}
{"SMILES": "COc1cc2ncnc(Nc3ccc(Oc4ccccc4)cc3C)c2cc1OC", "read-out": "enzyme activity", "action": "inhibitor", "concentration": "1 µM", "endpoint": "inhibition", "result": "2%"}
{"SMILES": "CCN(CC)CCNC(=O)c1c(C)[nH]c(/C=C2\\C(=O)Nc3ccc(F)cc32)c1C", "read-out": "enzyme activity", "action": "inhibitor", "concentration": "0.3 µM", "endpoint": "inhibition", "result": "-12%"}
{"SMILES": "Cc1nccc(COC(=O)N2C[C@@H]3[C@@H](CNC(=O)c4ccc5[nH]nnc5c4)[C@@H]3C2)n1", "read-out": "cell-free assay", "method": "competition with immobilised ligand", "concentration": "1 µM", "endpoint": "remaining binding", "result": "92%"}
{"SMILES": "Cc1ccc(C(=O)Nc2ccc(CN3CCN(C)CC3)c(C(F)(F)F)c2)cc1C#Cc1cnc2cccnn12", "read-out": "cell-free assay", "concentration": "23.5 nM", "endpoint": "remaining signal", "result": "8.9%"}
{"SMILES": "CC(C)(C)c1nc(-c2cccc(NS(=O)(=O)c3c(F)cccc3F)c2F)c(-c2ccnc(N)n2)s1", "read-out": "enzyme activity", "action": "inhibitor", "method": "radiometric", "concentration": "1 µM", "endpoint": "remaining activity", "result": "133%"}
{"SMILES": "CNC(=O)c1cc2c(Oc3ccc(NC(=O)C4(C(=O)Nc5ccc(F)cc5)CC4)cc3)ccnc2cc1OC", "read-out": "enzyme activity", "action": "inhibitor", "method": "radiometric", "concentration": "1 µM", "endpoint": "inhibition", "result": "96%"}
{"SMILES": "Cc1cc(NC(=O)c2cccc3cc(-c4cccc5[nH]nc(N)c45)ccc23)ccc1F", "read-out": "enzyme activity", "action": "inhibitor", "concentration": "0.1 µM", "endpoint": "activity vs control", "result": "103%"}
{"SMILES": "COc1cc(Nc2cnc(C#N)c(O[C@H](C)CN(C)C)n2)ncc1-c1cnn(C)c1", "read-out": "enzyme activity", "action": "inhibitor", "method": "radiometric", "concentration": "1 µM", "endpoint": "remaining activity", "result": "59%"}
{"SMILES": "N#CCCc1ccc2c(c1)-c1[nH]c3ccc([N+](=O)[O-])cc3c1CC(=O)N2", "read-out": "cell-free assay", "concentration": "0.5 µM", "endpoint": "remaining signal", "result": "93.6%"}
{"SMILES": "O=C(CSc1nc2nccnc2c(=O)n1CCc1ccccc1)Nc1nccs1", "read-out": "enzyme activity", "action": "inhibitor", "concentration": "10 µM", "endpoint": "inhibition", "result": "8%"}
{"SMILES": "C[C@@H]1CN(c2cc(-c3nn(C)c4ccc(OC5(C)CC5)cc34)ncn2)C[C@H](C)O1", "read-out": "cell-free assay", "method": "competition with immobilised ligand", "concentration": "1 µM", "endpoint": "remaining binding", "result": "100%"}
{"SMILES": "C[C@@H]1CCN(C(=O)CC#N)C[C@@H]1N(C)c1ncnc2[nH]ccc12", "read-out": "cell-free assay", "concentration": "0.5 µM", "endpoint": "remaining signal", "result": "95.8%"}
{"SMILES": "Cc1ccc(Nc2nccc(N(C)c3ccc4c(C)n(C)nc4c3)n2)cc1S(N)(=O)=O", "read-out": "enzyme activity", "action": "inhibitor", "concentration": "10 µM", "endpoint": "inhibition", "result": "43%"}
{"SMILES": "Nc1nc(NC2CCCCC2)sc1C(=O)c1ccccc1", "read-out": "enzyme activity", "action": "inhibitor", "concentration": "10 µM", "endpoint": "remaining activity", "result": "110%"}
{"SMILES": "CC1=C(C#N)[C@@H](c2ccc3[nH]nc(C)c3c2)C(C#N)=C(c2ccc(Cl)cc2)N1", "read-out": "cell-free assay", "method": "competition with immobilised ligand", "concentration": "1 µM", "endpoint": "remaining binding", "result": "100%"}
{"SMILES": "CSc1nc(C)c(-c2ccnc(Nc3ccc(N4CCOCC4)cc3)c2)[nH]1", "read-out": "cell-free assay", "action": "inhibitor", "concentration": "10 µM", "endpoint": "inhibition", "result": "17.1%"}
{"SMILES": "Cc1cc(-n2nc(Cc3cc(F)cc(C(F)(F)F)c3)nc2C)ccc1C(N)=O", "read-out": "cell-free assay", "method": "competition with immobilised ligand", "concentration": "1 µM", "endpoint": "remaining binding", "result": "100%"}
{"SMILES": "CNC(=O)c1cc(Oc2ccc(NC(=O)Nc3ccc(Cl)c(C(F)(F)F)c3)cc2)ccn1", "read-out": "enzyme activity", "action": "inhibitor", "concentration": "10 µM", "endpoint": "inhibition", "result": "96%"}
